Shown are actives, neighbours in structure and some others; about 4.8% of the full set was active somewhere.
T cruzi inh: blocks replication of Trypanosoma cruzi | T. cruzi beta-gal in NIH3T3, luminescence, 90 h | inhibition, % (test concentration not listed) | hit rate 1.4% among 300,000;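 active = mean inhibition across valid replicates above about 55%, limit read from the data; inconclusive = mean below that limit but half or more replicates reach it; inactive = mean below it, under half of replicates reach it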;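 note: signal also drops with host cell toxicity which is not excluded here; 0% = plate median of DMSO wells and 100% = zero luminescence signal; higher percent means less beta-gal luminescence so fewer parasites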
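Material: NIH/3T3 host cells with β-galactosidase reporter T. cruzi; Input: 5,000 host fibroblasts per well; Medium: DMEM, 2% fetal bovine serum; Compound: 50 nL DMSO compound solution per well; Schedule: 3 h host attachment, then at least 90 h co-culture; Detection: luminescent β-galactosidase signal after 60 min lysis.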
SUMO Mot1 rescue: SUMOylation pathway inhibition by Mot1-301 growth rescue | S. cerevisiae Mot1-301 growth rescue, ATP luminescence, 38.5C; percent above DMSO median, 100 means doubled | growth rescue, % at 18.8 µM | hit rate 1% among 320,000 | AID 2716;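 active = every valid replicate shows activation above 250% relative to neutral control wells; inactive = the rest, any valid replicate at or below 250%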;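 note: OY570 slx delta 5 strain wells were the positive control but not used for scaling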
Beta apoptosis: beta cell apoptosis inhibition; protection from apoptosis, % (concentration not given with the values); AID 435005; INS-1E cytokine-induced death, ATP luminescence, 48 h; percent of positive-control rescue, neutral wells zero; hit rate 0.8% among 300,000;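 active = Every replicate reaches about 75%, or at least half do and their mean reaches it too, limit read from the data; inconclusive = At least half of replicates reach the limit but their mean does not; inactive = Under half of replicates reach the limit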;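 note: 0% = cytokine-treated negative control wells and 100% = positive control rescue; higher means more ATP so stronger rescue from cytokine killing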
WT yeast gro inh: growth inhibition of WT yeast, mitochondrial fusion screen; mitochondrial fusion phenotypic screen, WT strain; hit rate 2.1% among 190,000; inhibition, % at 10 µM; AID 1362; in the data active = inhibition above about 58%; tested in S. cerevisiae
Efflux pump mplx: inhibitors of Candida antifungal efflux pumps expressed in yeast. S. cerevisiae Candida pump triplex, Nile Red efflux. inhibition, % at 10 µM. hit rate 0.44% among 330,000;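 active = plate passing quality check with inhibition over a set limit, or well fluorescence over plate mean plus 4 SD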;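 note: Nile Red retained in pooled yeast measured as flow cytometry median fluorescence; 0% = buffer negative control and 100% = Enniatin B positive control; higher means more Nile Red kept so more efflux inhibition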
CSC inhib: cancer stem cell inhibition | cancer stem cell-like cells viability, luminescence | inhibition, % at 7.5 µM | hit rate 1.1% among 300,000; in the data active = inhibition above about 75%; inconclusive = no clear call, values can overlap the other calls; tested in HMLE shEcad cells
* marks the source's active call; other numbers are inactive results; ? = inconclusive; . = not tested or not shown.

SMILES | T cruzi inh | SUMO Mot1 rescue | Beta apoptosis | WT yeast gro inh | Efflux pump mplx | CSC inhib
O=C(CN1C(=O)c2ccccc2C1=O)N1CCN=C1c1ccccc1 | -6 | 17 | 2 | . | 0 | 1
O=C1C=C(c2cccs2)C[C@H](c2ccccc2)[C@H]1n1nnc([N+](=O)[O-])n1 | 50 | 12 | 101* | -46 | 0 | 149*
Cc1ccc(CNc2nc(-c3cccnc3)nc3ccccc23)cc1 | ? | -28 | 23 | . | 0 | -2
CCCCCc1cc(=O)oc2c(C(CCN3CCCC(C)C3)c3ccc4c(c3)OCO4)c(OC)cc(OC)c12 (configuration not stated) | 35 | -3 | 67 | . | 0 | 108*
O=C(Oc1c(CN2CCOCC2)cc(Cl)c2cccnc12)c1ccccc1Br | 45 | 110 | 97* | . | 0 | 19
CC(C)N1CCN(Cc2ccc(OCc3ccccc3)cc2)CC1CCO (configuration not stated) | 22 | -3 | 7 | -4 | 0 | 77*
CC(C)(C)c1ccc(-c2nc(NCc3cccnc3)c3ccccc3n2)cc1 | 21 | 8 | 12 | 70 | 0 | 133*
Cc1ccc(CNC(=O)CNC(=O)c2ccco2)cc1 | -15 | 157 | -2 | . | 0 | -28
O=C(NNc1ccccc1Br)C(=O)n1ccc2ccccc21 | 12 | 40 | -11 | 39 | 0 | 85*
COc1ccc(Cl)cc1NS(=O)(=O)c1cccc(C(=O)NCC2(N(C)C)CCCCC2)c1 | 21 | -7 | -1 | . | 1 | 17
O=C(OCn1nnc2ccccc2c1=O)c1cccc(S(=O)(=O)N2CCOCC2)c1 | . | -4 | -7 | . | 0 | .
O=C(Nc1ccc2c(c1)OCCO2)c1ccc(Cl)cc1 | -8 | -3 | 2 | . | 0 | 8
COC(=O)c1ccc(N2CCOCC2)c(NC(=O)c2cccnc2)c1 | ? | -10 | . | . | 0 | -8
NC(=O)c1cccnc1OCC(F)(F)F | -9 | -6 | 5 | . | 0 | -1
C(=N\NC(=Nc1ccccc1)c1ccccn1)/c1ccccn1 | 9 | -13 | -5 | 2 | 0 | 31
Cc1cccc(NC(=S)NCc2ccc3c(c2)OCO3)c1 | -25 | -20 | -3 | -13 | 0 | -4
CCCCCN(C(=O)CCC(=O)OCCOc1cccc(Cl)c1)c1c(N)n(CCCC)c(=O)[nH]c1=O | -6 | -6 | 4 | . | 0 | -6
COc1ccc(-c2csc(N(CCCN(C)C)C(=O)c3cccs3)n2)cc1 | 66* | -3 | -29 | -8 | 0 | -7
COc1ccc(CCNc2cc(C)nc3c(-c4ccccc4)cnn23)cc1OC | 15 | 0 | . | 25 | 0 | .
CC(C)(C)OC(=O)N[C@@H](Cc1ccccc1)c1nnc(SCC(=O)O)o1 | -15 | -19 | -1 | -3 | 0 | 3
O=C(CSc1ncnc2nc[nH]c12)c1ccc(Cl)cc1 | 11 | 8 | -1 | 9 | 0 | 102*
Cc1c(C(=O)OCC(=O)NCCN2C(=O)CSC2=O)cccc1[N+](=O)[O-] | . | -3 | 3 | . | 0 | .
O=C(COc1ccc(Cl)cc1Cl)N1CCCN(C(=O)COc2ccc(Cl)cc2Cl)CC1 | 60* | -36 | 17 | 76* | 0 | 38
COc1ccc(NC(=O)CN(c2ccc(C)cc2)S(C)(=O)=O)c(OC)c1 | 3 | . | 4 | 62* | 0 | -9
CCCCNc1nc(=S)n(-c2ccccc2)c(C)c1C(C)=O | -22 | 8 | -3 | 4 | 0 | 1
SMILES | T cruzi inh | SUMO Mot1 rescue | Beta apoptosis | WT yeast gro inh | Efflux pump mplx | CSC inhib
O=C(N/N=C/c1ccccc1O)C1CC(=O)N(c2ccc(Cl)cc2)C1 (configuration not stated) | 7 | -14 | 84* | . | 0 | 1
CCOc1ccc(S(=O)(=O)NC(C)C(=O)NCc2ccc3c(c2)OCO3)cc1 (configuration not stated) | 1 | -24 | -3 | . | 0 | 19
CC(C)NC(=O)c1ccc(-n2c(=S)[nH]c3ccccc3c2=O)cc1 | -17 | 11 | 0 | -2 | 0 | -6
CC(C)Oc1ccccc1NC(=O)CSc1nccn1C | 1 | -6 | -4 | . | 0 | -2
CC(=O)Nc1cccc(N2C(=O)CC(N3CCC(C(=O)N4CCCCC4)CC3)C2=O)c1 (configuration not stated) | -34 | 11 | -5 | -2 | 0 | 8
COCCC1CCCCN1C(=O)c1cc(COc2ccc(-n3cncn3)cc2)on1 (configuration not stated) | -14 | -7 | 87* | . | 0 | -13
CC(=S)c1c(C)cc2cc(C)ccn12 | -3 | 6 | -2 | 1 | 0 | 9
COc1cc(Br)cc(C=Nc2cccc(C(F)(F)F)c2)c1O | -14 | 326* | -1 | 4 | 0 | 16
CCCN(CCC)S(=O)(=O)c1ccc(C(=O)Nc2nnc(-c3cccc(OC)c3)o2)cc1 | 54 | 125 | 9 | -1 | 0 | 20
CC(CC(=O)N1CCN(S(=O)(=O)c2ccc([N+](=O)[O-])cc2)CC1)c1ccccc1 (configuration not stated) | . | 2 | 0 | . | 0 | -9
CCn1c2ccccc2c2cc(NC(=O)c3ccc(C)c([N+](=O)[O-])c3)ccc21 | 45 | 1 | 36 | 16 | 0 | -3
COc1cccc(OC)c1C(=O)NC(=S)Nc1ccc2c(c1)C(=O)N(C)C2=O | 0 | 16 | . | 8 | 0 | -2
CN(C)C(=O)CCc1ccc2c3c([nH]c2c1)[C@]1(C)[C@@H](C(=O)N2CCOCC2)C[C@H](CC(=O)NCCN2CCOCC2)C(=O)N1CC3 | . | . | . | . | 0 | .
Cc1cccc(-n2c(C)cc(/C=C3\C(=N)N4N=C(CC(C)C)SC4=NC3=O)c2C)c1 | 0 | 0 | 3 | 2 | 0 | -4
CCCc1sc(N)nc1-c1ccc(Cl)cc1 | 5 | 109 | 3 | 69* | 0 | -2
Cn1c(=O)[nH]c(=O)c2c1nc([N+](=O)[O-])n2Cc1ccccc1 | 35 | 24 | 98* | . | 0 | 49
CCCN(CCC)C(=O)c1cc([N+](=O)[O-])cc2c1-c1ccc([N+](=O)[O-])cc1C2=C(C#N)C#N | 80* | -25 | ? | . | 0 | 52
COc1ccc(-c2csc(-c3ccc(O)cc3)n2)cc1 | -35 | . | 6 | . | 0 | 90*
CNC(=O)c1cc2c(-c3ccccc3)nn(C)c2s1 | -3 | 11 | 18 | . | 0 | 5
NNC(=O)c1csc(-c2ccc(C(F)(F)F)cc2Cl)n1 | -33 | -22 | -5 | . | 0 | 7
Cc1cc(C)cc(NC(=S)Nc2cccc3cnccc23)c1 | . | . | . | 65* | . | .
CN(C)CCCN(C(=O)/C=C/c1cccs1)c1nc2c(F)cccc2s1 | 56* | . | . | 47 | . | .
CCCC(=O)NC(c1ccc(OC)cc1)c1ccc2cccnc2c1O (configuration not stated) | 74* | 65 | 97* | -8 | 0 | 119*
CCc1ccc(OCCCC(=O)Nc2ccc(S(=O)(=O)Nc3cc(C)nc(C)n3)cc2)cc1 | -8 | -6 | -4 | . | 0 | -7

Compound activity from PubChem BioAssay.
